Where only a bound is given, the exact number is not on record here.

Results on 19 compounds are retold here after ChEMBL document CHEMBL2046351, “Discovery of cyclic sulfone hydroxyethylamines as potent and selective β-site APP-cleaving enzyme 1 (BACE1) inhibitors: structure-based design and in vivo reduction of amyloid β-peptides” (J Med Chem, 2012).

Chain of Cathepsin D (P07339 65-162 limits assumed): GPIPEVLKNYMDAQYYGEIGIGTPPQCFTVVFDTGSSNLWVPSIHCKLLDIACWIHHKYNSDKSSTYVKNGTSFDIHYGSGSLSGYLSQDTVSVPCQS
Chain of Cathepsin D (P07339 169-412 limits assumed): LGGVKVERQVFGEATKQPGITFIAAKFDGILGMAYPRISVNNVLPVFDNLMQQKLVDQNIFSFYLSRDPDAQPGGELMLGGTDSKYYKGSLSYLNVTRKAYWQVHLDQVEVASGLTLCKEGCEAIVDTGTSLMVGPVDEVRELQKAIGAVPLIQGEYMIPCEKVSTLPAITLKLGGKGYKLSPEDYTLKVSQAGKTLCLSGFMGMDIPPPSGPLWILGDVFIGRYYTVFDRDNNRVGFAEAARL
Chain of Beta-secretase 1 (P56817 whole entry): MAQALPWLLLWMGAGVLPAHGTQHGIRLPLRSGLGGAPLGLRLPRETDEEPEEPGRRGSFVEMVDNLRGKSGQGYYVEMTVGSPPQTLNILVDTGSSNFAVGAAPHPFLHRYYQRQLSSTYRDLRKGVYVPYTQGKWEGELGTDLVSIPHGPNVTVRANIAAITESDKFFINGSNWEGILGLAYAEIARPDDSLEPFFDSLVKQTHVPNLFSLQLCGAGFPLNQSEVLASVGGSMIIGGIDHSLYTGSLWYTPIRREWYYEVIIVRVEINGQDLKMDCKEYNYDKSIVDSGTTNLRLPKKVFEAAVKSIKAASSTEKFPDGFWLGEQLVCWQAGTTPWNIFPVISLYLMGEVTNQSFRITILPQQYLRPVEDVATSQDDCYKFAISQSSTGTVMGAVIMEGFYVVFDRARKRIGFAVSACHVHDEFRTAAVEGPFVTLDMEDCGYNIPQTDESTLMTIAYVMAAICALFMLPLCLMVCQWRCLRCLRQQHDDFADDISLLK

The first data set concerns the target Beta-secretase 1 (Homo sapiens, UniProt P56817).
Settings: not given
As for `CC(C)(C)c1cccc(CN[C@H]2CS(=O)(=O)C[C@@H](Cc3ccc4[nH]ccc4c3)[C@@H]2O)c1` (racemic), half-maximal inhibition (IC50) was put at 2750 nM.

Turning to `CC(C)(C)c1cccc(CN[C@H]2CS(=O)(=O)C[C@@H](Cc3cc(F)c4c(c3)C3(CCC3)CN4)[C@@H]2O)c1` (racemic), the IC50 (usually the midpoint of a concentration-inhibition curve) came to 560 nM.

With `CC(C)(C)c1cccc(CN[C@H]2CS(=O)(=O)C[C@@H](Cc3ccc4[nH]cc(CC(F)(F)F)c4c3)[C@@H]2O)c1` (racemic), it took 120 nM to reach half-maximal inhibition (IC50).

Turning to `CCc1cc(C[C@@H]2CS(=O)(=O)C[C@H](NCc3cccc(C(C)(C)C)c3)[C@H]2O)cc(F)c1N`, the IC50 came to 870 nM.

As for `CC(C)(C)c1cccc(CN[C@H]2CS(=O)(=O)C[C@@H](Cc3cc(F)c(N)c(-c4cc[nH]n4)c3)[C@@H]2O)c1` (racemic), the IC50 turned out to be 28 nM.

Compound `CC(C)(C)c1cccc(CN[C@H]2CS(=O)(=O)C[C@@H](Cc3cc(F)c(N)c(-c4ccco4)c3)[C@@H]2O)c1` came in with an IC50 of 79 nM.

Take `CCCOc1cc(CC2CS(=O)(=O)CC(NCc3cccc(C(C)(C)C)c3)[C@H]2O)cc(F)c1N` (single isomer, unassigned): the IC50 came out at 56 nM.

A further data set relates to MDR1 (human). Kind of data set: Efflux ratio of permeability from basolateral to apical over apical to basolateral side of MDCK cells expressing human MDR1 at 5 uM after 2 hrs by LC/MS analysis. The format is ADME, cell-based, Canis lupus familiaris. The conditions noted are these: dog. Put shortly:
(§1)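 MDCK cells retrovirally transduced with human MDR1, seeded on transwells ≥3 days; bidirectional transport at 5 μM, 2 h, 37 °C, LC/MS quantitation. Papp = (dQ/dt)/(A·C0), A 0.11 cm2; ER = Papp B>A / Papp A>B. Means of at least three experiments.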
Consider `CC(F)(F)c1cccc(CN[C@H]2CS(=O)(=O)C[C@@H](Cc3cc(F)c(N)c(Br)c3)[C@@H]2O)c1`, for which the efflux ratio – broadly, a quotient of directional permeabilities that is used to spot active efflux – at 2 h, 5 µM amounted to 4.

Regarding `CC(C)(C)c1cccc(CN[C@H]2CS(=O)(=O)C[C@@H](Cc3ccc4[nH]ccc4c3)[C@@H]2O)c1` (racemic), the efflux ratio at 2 h, 5 µM amounted to 3.

Consider `CC(C)(C)c1cccc(CN[C@H]2CS(=O)(=O)C[C@@H](Cc3cc(F)c4c(c3)C3(CCC3)CN4)[C@@H]2O)c1` (racemic), for which the efflux ratio at 2 h, 5 µM came to 3.

`CC(C)(C)c1cccc(CN[C@H]2CS(=O)(=O)C[C@@H](Cc3ccc4[nH]cc(CC(F)(F)F)c4c3)[C@@H]2O)c1` (racemic): the efflux ratio at 2 h, 5 µM turned out to be 7.

Turning to `CCc1cc(C[C@@H]2CS(=O)(=O)C[C@H](NCc3cccc(C(C)(C)C)c3)[C@H]2O)cc(F)c1N`, the efflux ratio at 2 h, 5 µM was 2.

As for `CC(C)(C)c1cccc(CN[C@H]2CS(=O)(=O)C[C@@H](Cc3ccc4[nH]cc(CC(F)F)c4c3)[C@@H]2O)c1` (racemic), the efflux ratio at 2 h, 5 µM was found to be 8.

For `CC(C)(C)c1cccc(CN[C@H]2CS(=O)(=O)C[C@@H](Cc3cc(F)c(N)c(-c4cc[nH]n4)c3)[C@@H]2O)c1` (racemic), the efflux ratio at 2 h, 5 µM worked out at 17.

Turning to `CC(C)(C)c1cccc(CN[C@H]2CS(=O)(=O)C[C@@H](Cc3cc(F)c(N)c(-c4ccco4)c3)[C@@H]2O)c1`, the efflux ratio at 2 h, 5 µM came out at 2.

Consider `CCCOc1cc(CC2CS(=O)(=O)CC(NCc3cccc(C(C)(C)C)c3)[C@H]2O)cc(F)c1N` (single isomer, unassigned), for which the efflux ratio at 2 h, 5 µM turned out to be 3.

A further data set concerns the target Cathepsin D (Homo sapiens, UniProt P07339). Nature of the data set: Inhibition of human recombinant CatD using Mca-GKPILFFRLK(DNP)-dR-NH2 as substrate after 1 hr by fluorescence analysis.
Settings: not given
Turning to `CO[C@@H](Cc1cc(C[C@@H]2CS(=O)(=O)C[C@H](NCc3cccc(C(C)(C)C)c3)[C@H]2O)cc(F)c1N)C(F)(F)F`, the IC50 came out at 1140 nM.

Consider `CC(F)(F)c1cccc(CN[C@H]2CS(=O)(=O)C[C@@H](Cc3cc(F)c(N)c(Br)c3)[C@@H]2O)c1`, for which the IC50 was found to be 4160 nM.

Take `CCOC[C@@H](Oc1cc(C[C@@H]2CS(=O)(=O)C[C@H](NCc3cccc(C(C)(C)C)c3)[C@H]2O)cc(F)c1N)C(F)(F)F`: the IC50 was 230 nM.

Consider `COCCOC[C@@H](Oc1cc(C[C@@H]2CS(=O)(=O)C[C@H](NCc3cccc(C(C)(C)C)c3)[C@H]2O)cc(F)c1N)C(F)(F)F`, for which the IC50 stood at 250 nM.

For the compound `CCOC[C@H](Oc1cc(C[C@@H]2CS(=O)(=O)C[C@H](NCc3cccc(C(C)(C)C)c3)[C@H]2O)cc(F)c1N)C(F)(F)F`, the IC50 was determined as 1230 nM.

In the case of `COCCOc1cc(C[C@@H]2CS(=O)(=O)C[C@H](NCc3cccc(C(C)(C)C)c3)[C@H]2O)cc(F)c1N`, the IC50 stood at 3980 nM.

In the case of `CN(C)CC(=O)Nc1ccc(C[C@@H]2CS(=O)(=O)C[C@H](NCc3cccc(C(C)(C)C)c3)[C@H]2O)cc1F`, the IC50 is more than 10000 nM.

For the compound `CC(C)(C)c1cccc(CN[C@H]2CS(=O)(=O)C[C@@H](Cc3ccc4[nH]ccc4c3)[C@@H]2O)c1` (racemic), the IC50 is 5530 nM.

With `CC(C)(C)c1cccc(CN[C@H]2CS(=O)(=O)C[C@@H](Cc3cc(F)c4c(c3)C3(CCC3)CN4)[C@@H]2O)c1` (racemic), the IC50 was 80 nM.

As for `CC(C)(C)c1cccc(CN[C@H]2CS(=O)(=O)C[C@@H](Cc3ccc4[nH]cc(CC(F)(F)F)c4c3)[C@@H]2O)c1` (racemic), the half-maximal inhibitory concentration (IC50) worked out at 1490 nM.

For the compound `CCc1cc(C[C@@H]2CS(=O)(=O)C[C@H](NCc3cccc(C(C)(C)C)c3)[C@H]2O)cc(F)c1N`, the half-inhibitory concentration (IC50) stood at 2000 nM.

Consider `CC(C)(C)c1cccc(CN[C@H]2CS(=O)(=O)C[C@@H](Cc3ccc4[nH]cc(CC(F)F)c4c3)[C@@H]2O)c1` (racemic), for which the IC50 turned out to be 1220 nM.

As for `CC(C)(C)c1cccc(CN[C@H]2CS(=O)(=O)C[C@@H](Cc3cc(F)c(N)c(C[C@H](O)C(F)(F)F)c3)[C@@H]2O)c1`, the half-inhibitory concentration (IC50) was found to be 1050 nM.

As to `CC(C)(C)c1cccc(CN[C@H]2CS(=O)(=O)C[C@@H](Cc3cc(F)c(N)c(OC4COC4)c3)[C@@H]2O)c1`, the concentration for half-maximal inhibition (IC50) was found to be 1150 nM.

In the case of `CC(C)(C)c1cccc(CN[C@H]2CS(=O)(=O)C[C@@H](Cc3cc(F)c(N)c(-c4cc[nH]n4)c3)[C@@H]2O)c1` (racemic), the IC50 amounted to 600 nM.

As to `CC(C)(C)c1cccc(CN[C@H]2CS(=O)(=O)C[C@@H](Cc3cc(F)c4c(c3)C3(CCC(F)(F)CC3)CN4)[C@@H]2O)c1` (racemic), the IC50 is 3530 nM.

Turning to `CC(C)(C)c1cccc(CN[C@H]2CS(=O)(=O)C[C@@H](Cc3cc(F)c(N)c(-c4ccco4)c3)[C@@H]2O)c1`, the concentration for half-maximal inhibition (IC50) was 360 nM.

Turning to `CCCOc1cc(CC2CS(=O)(=O)CC(NCc3cccc(C(C)(C)C)c3)[C@H]2O)cc(F)c1N` (single isomer, unassigned), the concentration for half-maximal inhibition (IC50) came to 2220 nM.

As for `CCc1cc(C[C@@H]2CS(=O)(=O)C[C@H](NCc3cccc(C(C)(C)C)c3)[C@H]2O)cc(F)c1NC(=O)CN(C)C`, the IC50 was more than 10000 nM.

In a further data set the test system is MDR1 (human). Kind of data set: Apparent permeability across MDCK cells expressing human MDR1 at 5 uM after 2 hrs by LC-MS analysis. It counts as ADME, cell-based, Canis lupus familiaris. The conditions noted are these: dog. The method, boiled down:
as §1
On to `CO[C@@H](Cc1cc(C[C@@H]2CS(=O)(=O)C[C@H](NCc3cccc(C(C)(C)C)c3)[C@H]2O)cc(F)c1N)C(F)(F)F`, for which the apparent permeability coefficient (Papp) (as a rule, a coefficient for how fast a substance crosses the barrier) at 2 h, 5 µM stood at 9 ×10⁻⁶ cm/s.

For the compound `CC(F)(F)c1cccc(CN[C@H]2CS(=O)(=O)C[C@@H](Cc3cc(F)c(N)c(Br)c3)[C@@H]2O)c1`, the Papp at 2 h, 5 µM is 28 ×10⁻⁶ cm/s.

`CCOC[C@@H](Oc1cc(C[C@@H]2CS(=O)(=O)C[C@H](NCc3cccc(C(C)(C)C)c3)[C@H]2O)cc(F)c1N)C(F)(F)F`: the apparent permeability (Papp) at 2 h, 5 µM was determined as 11 ×10⁻⁶ cm/s.

For `COCCOC[C@@H](Oc1cc(C[C@@H]2CS(=O)(=O)C[C@H](NCc3cccc(C(C)(C)C)c3)[C@H]2O)cc(F)c1N)C(F)(F)F`, the apparent permeability (Papp) at 2 h, 5 µM was found to be 12 ×10⁻⁶ cm/s.

As to `CCOC[C@H](Oc1cc(C[C@@H]2CS(=O)(=O)C[C@H](NCc3cccc(C(C)(C)C)c3)[C@H]2O)cc(F)c1N)C(F)(F)F`, the Papp at 2 h, 5 µM amounted to 8 ×10⁻⁶ cm/s.

Take `COCCOc1cc(C[C@@H]2CS(=O)(=O)C[C@H](NCc3cccc(C(C)(C)C)c3)[C@H]2O)cc(F)c1N`: the Papp at 2 h, 5 µM was 25 ×10⁻⁶ cm/s.

For the compound `CN(C)CC(=O)Nc1ccc(C[C@@H]2CS(=O)(=O)C[C@H](NCc3cccc(C(C)(C)C)c3)[C@H]2O)cc1F`, the Papp at 2 h, 5 µM was found to be 6 ×10⁻⁶ cm/s.

Turning to `CC(C)(C)c1cccc(CN[C@H]2CS(=O)(=O)C[C@@H](Cc3ccc4[nH]ccc4c3)[C@@H]2O)c1` (racemic), the apparent permeability coefficient (Papp) at 2 h, 5 µM came to 10 ×10⁻⁶ cm/s.

With `CC(C)(C)c1cccc(CN[C@H]2CS(=O)(=O)C[C@@H](Cc3cc(F)c4c(c3)C3(CCC3)CN4)[C@@H]2O)c1` (racemic), the apparent permeability coefficient (Papp) at 2 h, 5 µM was found to be 6 ×10⁻⁶ cm/s.

`CC(C)(C)c1cccc(CN[C@H]2CS(=O)(=O)C[C@@H](Cc3ccc4[nH]cc(CC(F)(F)F)c4c3)[C@@H]2O)c1` (racemic): the Papp at 2 h, 5 µM amounted to 2.5 ×10⁻⁶ cm/s.

For the compound `CCc1cc(C[C@@H]2CS(=O)(=O)C[C@H](NCc3cccc(C(C)(C)C)c3)[C@H]2O)cc(F)c1N`, the Papp at 2 h, 5 µM is 23 ×10⁻⁶ cm/s.

For the compound `CC(C)(C)c1cccc(CN[C@H]2CS(=O)(=O)C[C@@H](Cc3ccc4[nH]cc(CC(F)F)c4c3)[C@@H]2O)c1` (racemic), the apparent permeability coefficient (Papp) at 2 h, 5 µM turned out to be 6 ×10⁻⁶ cm/s.

On to `CC(C)(C)c1cccc(CN[C@H]2CS(=O)(=O)C[C@@H](Cc3cc(F)c(N)c(C[C@H](O)C(F)(F)F)c3)[C@@H]2O)c1`, for which the Papp at 2 h, 5 µM was 13 ×10⁻⁶ cm/s.

Turning to `CC(C)(C)c1cccc(CN[C@H]2CS(=O)(=O)C[C@@H](Cc3cc(F)c(N)c(OC4COC4)c3)[C@@H]2O)c1`, the Papp at 2 h, 5 µM came out at 23 ×10⁻⁶ cm/s.

Consider `CC(C)(C)c1cccc(CN[C@H]2CS(=O)(=O)C[C@@H](Cc3cc(F)c(N)c(-c4cc[nH]n4)c3)[C@@H]2O)c1` (racemic), for which the Papp at 2 h, 5 µM was 20 ×10⁻⁶ cm/s.

Regarding `CC(C)(C)c1cccc(CN[C@H]2CS(=O)(=O)C[C@@H](Cc3cc(F)c(N)c(-c4ccco4)c3)[C@@H]2O)c1`, the apparent permeability (Papp) at 2 h, 5 µM amounted to 2 ×10⁻⁶ cm/s.

For the compound `CCCOc1cc(CC2CS(=O)(=O)CC(NCc3cccc(C(C)(C)C)c3)[C@H]2O)cc(F)c1N` (single isomer, unassigned), the apparent permeability coefficient (Papp) at 2 h, 5 µM is 7 ×10⁻⁶ cm/s.

`CCc1cc(C[C@@H]2CS(=O)(=O)C[C@H](NCc3cccc(C(C)(C)C)c3)[C@H]2O)cc(F)c1NC(=O)CN(C)C`: the apparent permeability (Papp) at 2 h, 5 µM was 13 ×10⁻⁶ cm/s.
